The values that follow come from ChEMBL document CHEMBL1131449, “4-(trans-4-Methylcyclohexyl)-4-oxobutyric acid (JTT-608). A new class of antidiabetic agent” (1998).

Assay [1] deals with Rattus norvegicus. Nature of the assay: Percent decrease of hyperglycemia at 30 min after glucose loading(1 g/kg ip) relative to vehicle control in rats at dose 100 mg/kg po. The format is functional, organism-based. The arrangement: dose 100 mg/kg. The essentials: (§1)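 Normal rats, groups of four to six, fasted 16 h. Glucose given 1 g/kg ip, with oral vehicle or compound. Tail-vein blood glucose measured by the hexokinase method. Value is % reduction of hyperglycemia 30 min after the glucose load versus vehicle control. Dunnett's two-tailed test used.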

Assay [2] has as its system Rattus norvegicus. Put plainly: Hypoglycemic activity in fasting rats at a dose of 30 mg/kg po. In kind it is functional, organism-based. On the set-up: dose 30 mg/kg. The essentials:
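Normal rats, groups of four or five, fasted 16 h, then given vehicle or compound by mouth. Tail-vein blood sampled over 4 h for glucose (hexokinase method) and insulin (two-antibody radioimmunoassay). Comparison to vehicle control by Dunnett's two-tailed test.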

The test system of assay [3] is Rattus norvegicus. Put plainly: Percent decrease of hyperglycemia at 30 min after glucose loading(1 g/kg ip) relative to vehicle control in rats at dose 100 mg/kg po. In kind it is functional. The arrangement: scale not given: the % may be the effect or the level left. The essentials:
as §1

The test system of assay [4] is Rattus norvegicus. Nature of the assay: Percent decrease of hyperglycemia at 30 min after glucose loading(1 g/kg ip) relative to vehicle control in rats at dose 10 mg/kg po. The arrangement: dose 10 mg/kg. The format is functional, organism-based. The gist of the method:
as §1

Assay [5] relates to Rattus norvegicus. Nature of the assay: Percent decrease of hyperglycemia at 30 min after glucose loading(1 g/kg ip) relative to vehicle control in rats at dose 30 mg/kg po. On the set-up: scale not given: the % may be the effect or the level left. In kind it is functional. The essentials:
as §1

In assay [6] the test system is Rattus norvegicus. Put plainly: Percent decrease of hyperglycemia at 30 min after glucose loading(1 g/kg ip) relative to vehicle control in rats at dose 30 mg/kg po. The format is functional, organism-based. The arrangement: dose 30 mg/kg. The essentials:
as §1

Assay [7] relates to Rattus norvegicus. Put plainly: Percent decrease of hyperglycemia at 30 min after glucose loading(1 g/kg ip) relative to vehicle control in rats at dose 10 mg/kg po. The format is functional. The arrangement: scale not given: the % may be the effect or the level left. The gist of the method:
as §1

The subject of assay [8] is Rattus norvegicus. Put plainly: Percent decrease of hyperglycemia at 30 min after glucose loading(1 g/kg ip) relative to vehicle control in rats at dose 1 mg/kg po. In kind it is functional, organism-based. The arrangement: dose 1 mg/kg. The gist of the method: as §1
Assay [9] deals with Rattus norvegicus. Put plainly: Percent decrease of hyperglycemia at 30 min after glucose loading(1 g/kg ip) relative to vehicle control in rats at dose 3 mg/kg po. In kind it is functional. The arrangement: scale not given: the % may be the effect or the level left. The essentials:
as §1

Active and inactive are the calls of the source. The rule behind the calls is not given here.

Turning to `O=C(O)CCC(=O)C1CCCC1`, the Effect entry in the assay on Rattus norvegicus [1] is “inactive”.
On to `C[C@H]1CC[C@@H](C(=O)CCC(=O)O)CC1`, for which the Effect entry with Rattus norvegicus [2] and in the assay with Rattus norvegicus [4] was “inactive” each time. The Effect in the assay on Rattus norvegicus [3] was 44%; in the assay on Rattus norvegicus [5], 32%.
As to `C[C@H]1CC[C@H](C(=O)NCC(=O)O)CC1`, the Effect result in the assay on Rattus norvegicus [1] was “inactive”.
On the same count and under the same terms, next, `CC1CCCCC1C(=O)CCC(=O)O` (centres undefined): “inactive”; `C[C@H]1CC[C@H]([S+]([O-])CCC(=O)O)CC1` (some centres undefined): “inactive”; `CCC[C@H]1CC[C@H](C(=O)CCC(=O)O)CC1`: “inactive”.
Still for that read-out and setting: next, `C[C@H]1CC[C@H](CCCC(=O)O)CC1`: “inactive”; `C[C@H]1CC[C@H](C(=O)CCCC(=O)O)CC1`: “inactive”.
The same measure, in the same setting: as for `C[C@H]1CC[C@H](C(=O)OCC(=O)O)CC1`, the entry is “inactive”; as for `C[C@H]1CC[C@H](S(=O)(=O)CCC(=O)O)CC1`, “inactive”; as for `CC[C@H]1CC[C@H](C(=O)CCC(=O)O)CC1`, “inactive”.
`C[C@H]1CC[C@H](C(=O)CCC(N)=O)CC1`: the Effect entry with Rattus norvegicus [2] and in the assay on Rattus norvegicus [4] was “inactive” throughout. In addition, the values for the Effect in the assay with Rattus norvegicus [3] and with Rattus norvegicus [5] were 47% and 27%, respectively.
`CC1(C(=O)CCC(=O)O)CCCCC1` yielded an Effect in the assay on Rattus norvegicus [3] of 28%. The Effect entry in the assay on Rattus norvegicus [6] was “inactive”.
As for `O=C(O)CCC(=O)C1CCCCC1`, the Effect result in the assay with Rattus norvegicus [2] and in the assay on Rattus norvegicus [4] was “inactive” each time. For the same compound, the Effect with Rattus norvegicus [3] was 26%; in the assay on Rattus norvegicus [5], 27%.
Take `O=C(O)CCC(=O)C1CCCCCC1`: the Effect result in the assay on Rattus norvegicus [1] was “inactive”.
With `CC1CCCC(C(=O)CCC(=O)O)C1` (centres undefined), the Effect in the assay with Rattus norvegicus [3] was determined as 37%. Moreover, the Effect result in the assay on Rattus norvegicus [6] is “inactive”.
For `CC1(C)CCC(C(=O)CCC(=O)O)CC1` the same measures were 34% and “inactive”.
As for `C[C@H]1CC[C@H](C(=O)CCC(=O)O)CC1`, the Effect result in the assay on Rattus norvegicus [2] and in the assay with Rattus norvegicus [8] was “inactive” throughout. Moreover, the Effect in the assay with Rattus norvegicus [3] is on record as 65%; in the assay with Rattus norvegicus [7] it was 32%; with Rattus norvegicus [9], 24%; with Rattus norvegicus [5] it was 41%.
Consider `CC(=O)CCC(=O)[C@H]1CC[C@H](C)CC1`, for which the Effect entry with Rattus norvegicus [2] and with Rattus norvegicus [4] was “inactive” throughout. Further, the Effect with Rattus norvegicus [3] worked out at 31%; in the assay with Rattus norvegicus [5] it was 30%.
